In ChEMBL document CHEMBL1136779 (J Med Chem, 2003):

T1: Carboxypeptidase G2 (Pseudomonas aeruginosa (strain ATCC 15692 / PAO1 / 1C / PRS 101 / LMG12228)) (UniProt Q9I056)
T1 sequence (whole entry): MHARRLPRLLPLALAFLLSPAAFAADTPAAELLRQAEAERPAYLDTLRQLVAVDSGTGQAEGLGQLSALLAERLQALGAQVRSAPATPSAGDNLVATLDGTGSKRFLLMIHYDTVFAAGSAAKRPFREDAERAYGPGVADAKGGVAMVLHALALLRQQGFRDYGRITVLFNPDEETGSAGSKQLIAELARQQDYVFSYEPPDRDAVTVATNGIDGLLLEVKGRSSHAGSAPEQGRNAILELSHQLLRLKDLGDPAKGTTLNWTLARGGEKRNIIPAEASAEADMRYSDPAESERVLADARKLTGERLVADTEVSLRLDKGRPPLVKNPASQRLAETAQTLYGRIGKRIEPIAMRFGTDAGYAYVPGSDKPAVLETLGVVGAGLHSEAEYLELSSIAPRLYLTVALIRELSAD

B1: Carboxypeptidase G2 (Pseudomonas aeruginosa (strain ATCC 15692 / PAO1 / 1C / PRS 101 / LMG12228)), Q9I056 (protein)
chain: T1 sequence (whole entry)

Experiments:
[1] = target: T1, Carboxypeptidase G2 (Pseudomonas aeruginosa (strain ATCC 15692 / PAO1 / 1C / PRS 101 / LMG12228)); assay: (§1) The kinetics of activation of the self-immolative prodrug by Carboxypeptidase G2 was measured
Procedure, shortened: (§2)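 CPG2 (50 mU) with prodrug 5-50 µM in 5 µM steps in CPG2 assay buffer (100 mM Tris-HCl pH 7.3, 260 µM ZnCl₂), 37 °C. Remaining prodrug quantified by HPLC at 0, 5, 10, 15 and 20 min; Km and kcat derived.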

[2] = Half-life period (prodrug) was determined; type: ADME
Procedure, shortened: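 Aqueous stability: 100 µM compound in CPG2 assay buffer (100 mM Tris-HCl pH 7.3, 260 µM ZnCl₂). Remaining parent measured by isocratic reverse-phase HPLC (10 mM ammonium acetate pH 5.0/methanol, UV 250 or 265-275 nm) at several times. Half-life from one-phase exponential decay fit. Labile compounds instead followed by absorbance change over 3 min; t½ = 0.69/rate constant.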

[3] = system: WiDr; assay: Cytotoxicity in WiDr cells expressing surface-tethered carboxypeptidase G2 (CPG2); type: functional, cell-based; conditions: Homo sapiens
Procedure, shortened: (§3)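 WiDr cells stably expressing surface-tethered CPG2 (stCPG2(Q)3) or β-galactosidase control; 2 × 10⁶ cells seeded, confluent after 48 h. Compound in DMSO stock diluted in medium, re-added at similar concentration after 1 h, further 20 h exposure. Cells reseeded in quadruplicate at ~2 × 10³/well, grown until controls confluent; SRB stain, 590 nm. IC50 from log dose-response sigmoid fit.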

[4] = system: WiDr; assay: Cytotoxicity in WiDr cells expressing beta-galactosidase control; type: functional, cell-based; conditions: Homo sapiens; procedure, shortened: as §3
[5] = Ratio of the half-life period of the prodrug and the drug was determined; type: ADME
[6] = target: T1, Carboxypeptidase G2 (Pseudomonas aeruginosa (strain ATCC 15692 / PAO1 / 1C / PRS 101 / LMG12228)); assay: Ratio of kinetic constants Kcat and Km was determined against Carboxypeptidase G2; procedure, shortened: as §2
[7] = system: WiDr; assay: Compound was tested for cytotoxicity in WiDr cells engineered for stable expression of beta-galactosidase; type: functional, cell-based; conditions: Homo sapiens; procedure, shortened: as §3
[8] = system: WiDr; assay: Compound was tested for cytotoxicity in WiDr cells engineered for stable expression of surface-tethered CPG2; type: functional, cell-based; conditions: Homo sapiens; procedure, shortened: as §3
[9] = compound: CN(C(=O)OCc1ccc(NC(=O)N[C@@H](CCC(=O)O)C(=O)O)cc1)c1ccc(N(CCCl)CCCl)cc1; assay: as §1; procedure, shortened: as §2
[10] = compound: CN(C(=O)OCc1ccc(OC(=O)N[C@@H](CCC(=O)O)C(=O)O)cc1)c1ccc(N(CCCl)CCCl)cc1; assay: as §1; procedure, shortened: as §2
[11] = compound: O=C(O)CC[C@H](NC(=O)Nc1ccc(CO)cc1)C(=O)O; assay: as §1; procedure, shortened: as §2
[12] = compound: O=C(O)CC[C@H](NC(=O)Nc1ccc(COC(=O)Nc2ccc(N(CCCl)CCCl)cc2)cc1)C(=O)O; assay: as §1; procedure, shortened: as §2
[13] = compound: O=C(O)CC[C@H](NC(=O)Nc1ccc(COC(=O)Nc2ccccc2N(CCCl)CCCl)cc1)C(=O)O; assay: as §1; procedure, shortened: as §2
[14] = compound: O=C(O)CC[C@H](NC(=O)Oc1ccc(CO)cc1)C(=O)O; assay: as §1; procedure, shortened: as §2
[15] = compound: O=C(O)CC[C@H](NC(=O)Oc1ccc(COC(=O)Nc2ccc(N(CCCl)CCCl)cc2)cc1)C(=O)O; assay: as §1; procedure, shortened: as §2
[16] = compound: O=C(O)CC[C@H](NC(=O)Oc1ccc(COC(=O)Nc2ccccc2N(CCCl)CCCl)cc1)C(=O)O; assay: as §1; procedure, shortened: as §2

Molecule	k cat [1]	T1/2 [2]	IC50 [3]	IC50 [4]	Ratio [5]	further results
O=C(O)CC[C@H](NC(=O)Nc1ccc(COC(=O)Nc2ccc(N(CCCl)CCCl)cc2)cc1)C(=O)O	10 s⁻¹	–	–	–	–	–
O=C(O)CC[C@H](NC(=O)Nc1ccc(COC(=O)Nc2ccccc2N(CCI)CCI)cc1)C(=O)O	–	2.7 min	3 µM	149 µM	–	–
O=C(O)CC[C@H](NC(=O)Oc1ccc(COC(=O)Nc2ccc(N(CCI)CCI)cc2)cc1)C(=O)O	–	0.98 min	1.3 µM	53.6 µM	2	–
O=C(O)CC[C@H](NC(=O)Nc1ccc(COC(=O)Nc2ccc(N(CCI)CCI)cc2)cc1)C(=O)O	–	0.97 min	1.8 µM	180 µM	1.9	–
CS(=O)(=O)OCCN(CCCl)c1ccccc1NC(=O)OCc1ccc(OC(=O)N[C@@H](CCC(=O)O)C(=O)O)cc1	–	10 min	28.5 µM	148 µM	–	–
O=C(O)CC[C@H](NC(=O)Nc1ccc(COC(=O)Nc2ccccc2N(CCBr)CCBr)cc1)C(=O)O	–	3 min	4.7 µM	118 µM	3.5	–
O=C(O)CC[C@H](NC(=O)Oc1ccc(COC(=O)Nc2ccccc2N(CCBr)CCBr)cc1)C(=O)O	–	3.74 min	95.2 µM	183 µM	3.5	–
O=C(O)CC[C@H](NC(=O)Oc1ccc(COC(=O)Nc2ccccc2N(CCCl)CCCl)cc1)C(=O)O	4.27 s⁻¹	146.3 min	28.1 µM	38.1 µM	11.9	k cat/Km [6]: 4.14
CS(=O)(=O)OCCN(CCCl)c1ccc(C(=O)N[C@@H](CCC(=O)O)C(=O)O)cc1	–	59 min	–	–	2.3	IC50 [7]: 3230 µM; IC50 [8]: 100 µM
CN(C(=O)OCc1ccc(OC(=O)N[C@@H](CCC(=O)O)C(=O)O)cc1)c1ccc(N(CCBr)CCBr)cc1	–	2.7 min	3.6 µM	27.2 µM	1	–
CN(C(=O)OCc1ccc(OC(=O)N[C@@H](CCC(=O)O)C(=O)O)cc1)c1ccc(N(CCCl)CCCl)cc1	4.32 s⁻¹	173.6 min	1.7 µM	19.6 µM	20.6	k cat/Km [6]: 1.78
CS(=O)(=O)OCCN(CCOS(C)(=O)=O)c1ccccc1NC(=O)OCc1ccc(OC(=O)N[C@@H](CCC(=O)O)C(=O)O)cc1	–	10.8 min	40 µM	208 µM	–	–
O=C(O)CC[C@H](NC(=O)Nc1ccc(COC(=O)Nc2ccc(N(CCBr)CCBr)cc2)cc1)C(=O)O	–	0.85 min	3.1 µM	205 µM	0.4	–
O=C(O)CC[C@H](NC(=O)Oc1ccc(COC(=O)Nc2ccccc2N(CCI)CCI)cc1)C(=O)O	–	2.1 min	19 µM	73.3 µM	–	–
CN(C(=O)OCc1ccc(NC(=O)N[C@@H](CCC(=O)O)C(=O)O)cc1)c1ccc(N(CCCl)CCCl)cc1	5.5 s⁻¹	173.6 min	2.5 µM	39.7 µM	20.9	k cat/Km [6]: 0.91
O=C(O)CC[C@H](NC(=O)Oc1ccc(COC(=O)Nc2ccc(N(CCBr)CCBr)cc2)cc1)C(=O)O	–	0.9 min	2.6 µM	99.7 µM	0.4	–
CN(C(=O)OCc1ccc(NC(=O)N[C@@H](CCC(=O)O)C(=O)O)cc1)c1ccc(N(CCI)CCI)cc1	–	3.9 min	1.5 µM	–	6.5	–
O=C(O)CC[C@H](NC(=O)Nc1ccc(CO)cc1)C(=O)O	65.4 s⁻¹	–	–	–	–	k cat/Km [6]: 21.1
O=C(O)CC[C@H](NC(=O)Nc1ccc(COC(=O)Nc2ccccc2N(CCCl)CCCl)cc1)C(=O)O	2.92 s⁻¹	107.5 min	4.5 µM	21.1 µM	13.9	k cat/Km [6]: 5.31
CN(C(=O)OCc1ccc(OC(=O)N[C@@H](CCC(=O)O)C(=O)O)cc1)c1ccc(N(CCI)CCI)cc1	–	4.6 min	2.6 µM	21.5 µM	7.7	–
O=C(O)CC[C@H](NC(=O)Oc1ccc(CO)cc1)C(=O)O	140 s⁻¹	–	–	–	–	k cat/Km [6]: 82.3
CN(C(=O)OCc1ccc(NC(=O)N[C@@H](CCC(=O)O)C(=O)O)cc1)c1ccc(N(CCBr)CCBr)cc1	–	2.8 min	4.1 µM	–	1	–
O=C(O)CC[C@H](NC(=O)Oc1ccc(COC(=O)Nc2ccc(N(CCCl)CCCl)cc2)cc1)C(=O)O	< 10 s⁻¹	–	–	–	–	–
B1	–	–	–	–	–	Km [9]: 6.05 µM; Km [10]: 2.43 µM; Km [11]: 3.1 µM; Km [12]: < 5 µM; Km [13]: 0.55 µM; Km [14]: 1.7 µM; Km [15]: < 5 µM; Km [16]: 1.02 µM
